10 compounds from ChEMBL document CHEMBL1165897, “Design, synthesis, characterization, and antibacterial activity of {5-chloro-2-[(3-substitutedphenyl-1,2,4-oxadiazol-5-yl)-methoxy]-phenyl}-(phenyl)-methanones” (2010) can be followed below.

For experiment [1], the system named is Staphylococcus aureus. In words: Antibacterial activity against Staphylococcus aureus NCIM 2079; ATCC 6538P after 24 hrs by microtitration method. In kind it is functional. As to conditions: ATCC6538P. An outline of the steps:
(§1)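 Microtitration assay using the same isolates as the cup plate test; MIC taken as the lowest concentration of test sample or antibiotic giving no visible growth.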

Experiment [2] deals with Escherichia coli. Description: Antibacterial activity against Escherichia coli NCIM 2065; ATCC 8739 at […] after 24 hrs by agar cup plate method. Format: functional. As to conditions: ATCC 8739, 24 h, read-out: IZ. Summed up: (§2)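 Agar cup plate diffusion: test compounds at 100 µg/mL in 20% water in DMSO placed in bores cut in agar plates seeded with each organism, alongside standard drugs; incubated 37 °C for 24 h, then zone of inhibition around the bore measured. Values are the average of three experiments.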

The subject of experiment [3] is Bacillus subtilis. In words: Antibacterial activity against Bacillus subtilis NCIM 2063; ATCC 6633 after 24 hrs by microtitration method. In kind it is functional, NCIM 2063; ATCC6633. As to conditions: ATCC6633, 24 h. An outline of the steps:
as §1

Experiment [4] has as its system Escherichia coli. In words: Antibacterial activity against Escherichia coli NCIM 2065; ATCC 8739 after 24 hrs by microtitration method. To be noted: ATCC 8739, 24 h. In kind it is functional. Summed up: as §1
The subject of experiment [5] is Staphylococcus aureus. In words: Antibacterial activity against Staphylococcus aureus NCIM 2079; ATCC 6538P at […] after 24 hrs by agar cup plate method. In kind it is functional, NCIM 2079; ATCC6538P. Details: dose or concentration left out as unconfirmed. As to conditions: ATCC6538P, read-out: IZ.
The next experiment deals with Klebsiella pneumoniae. Description: Antibacterial activity against Klebsiella pneumoniae NCIM 2957; ATCC 11298 after 24 hrs by microtitration method. In kind it is functional. As to conditions: ATCC 11298, 24 h. An outline of the steps:
as §1

The subject of experiment [6] is Bacillus subtilis. In words: Antibacterial activity against Bacillus subtilis NCIM 2063; ATCC 6633 at […] after 24 hrs by agar cup plate method. Format: functional, NCIM 2063; ATCC6633. To be noted: ATCC6633, 24 h, read-out: IZ. Summed up: as §2

≈ marks a conversion by molar mass, not a printed value.

With `CCOc1ccc(-c2noc(COc3ccc(Cl)cc3C(=O)c3ccccc3)n2)cc1`, the MIC with Staphylococcus aureus [1] worked out at 29.8 µg/mL (≈ 68.5 µM); against Bacillus subtilis [3], 42.2 µg/mL (≈ 97 µM); in the experiment on Escherichia coli [4] it was 59.4 µg/mL (≈ 137 µM); against Klebsiella pneumoniae it was 40 µg/mL (≈ 92 µM). Further, the zone of inhibition at 100000 µg/mL was determined as 11 mm in the experiment with Escherichia coli [2] and 13 mm in the experiment with Bacillus subtilis [6]. Further, the zone of inhibition in the experiment on Staphylococcus aureus [5] worked out at 19 mm.
As to `COc1cc(-c2noc(COc3ccc(Cl)cc3C(=O)c3ccccc3)n2)ccc1F`, the MIC was 30 µg/mL (≈ 68.4 µM) with Staphylococcus aureus [1], 29.8 µg/mL (≈ 67.9 µM) against Bacillus subtilis [3], 30.6 µg/mL (≈ 69.7 µM) against Escherichia coli [4] and 30.8 µg/mL (≈ 70.2 µM) in the experiment on Klebsiella pneumoniae. Further, the zone of inhibition at 100000 µg/mL worked out at 17 mm with Escherichia coli [2] and 19 mm in the experiment with Bacillus subtilis [6]. In addition, the zone of inhibition in the experiment with Staphylococcus aureus [5] stood at 18 mm.
`O=C(c1ccccc1)c1cc(Cl)ccc1OCc1nc(-c2ccc(I)cc2)no1`: the MIC in the experiment with Staphylococcus aureus [1] was 41.6 µg/mL (≈ 80.5 µM); with Bacillus subtilis [3], 30.8 µg/mL (≈ 59.6 µM); in the experiment with Escherichia coli [4], 62.2 µg/mL (≈ 120 µM); in the experiment on Klebsiella pneumoniae it was 46 µg/mL (≈ 89 µM). Moreover, the zone of inhibition at 100000 µg/mL in the experiment on Escherichia coli [2] stood at 10 mm; in the experiment on Bacillus subtilis [6], 16 mm. The zone of inhibition in the experiment on Staphylococcus aureus [5] amounted to 13 mm.
Turning to `CC(C)c1ccc(-c2noc(COc3ccc(Cl)cc3C(=O)c3ccccc3)n2)cc1`, the MIC against Staphylococcus aureus [1] was found to be 39.6 µg/mL (≈ 91.5 µM); against Bacillus subtilis [3], 40.6 µg/mL (≈ 93.8 µM); against Escherichia coli [4], 60.8 µg/mL (≈ 140 µM); in the experiment with Klebsiella pneumoniae, 62 µg/mL (≈ 143 µM). The values for the zone of inhibition at 100000 µg/mL in the experiment with Escherichia coli [2] and with Bacillus subtilis [6] were 11 mm and 14 mm, respectively. Moreover, the zone of inhibition in the experiment on Staphylococcus aureus [5] was found to be 15 mm.
With `CC1(C)S[C@@H]2[C@H](NC(=O)[C@H](N)c3ccccc3)C(=O)N2[C@H]1C(=O)O` [AMPICILLIN], the MIC against Staphylococcus aureus [1] came out at 3.36 µg/mL (≈ 9.62 µM); against Bacillus subtilis [3], 3.28 µg/mL (≈ 9.39 µM); in the experiment with Escherichia coli [4], 3.88 µg/mL (≈ 11.1 µM); in the experiment on Klebsiella pneumoniae, 4 µg/mL (≈ 11.4 µM). Further, the zone of inhibition at 100000 µg/mL in the experiment with Escherichia coli [2] was found to be 30 mm; in the experiment with Bacillus subtilis [6] it was 32 mm. In the experiment on Staphylococcus aureus [5], the zone of inhibition is 31 mm.
Take `O=C(c1ccccc1)c1cc(Cl)ccc1OCc1nc(-c2ccc(F)c(Cl)c2)no1`: the MIC against Staphylococcus aureus [1] was determined as 30.6 µg/mL (≈ 69 µM); in the experiment on Bacillus subtilis [3] it was 29.8 µg/mL (≈ 67.2 µM); with Escherichia coli [4], 30.8 µg/mL (≈ 69.5 µM); against Klebsiella pneumoniae, 39.6 µg/mL (≈ 89.3 µM). Besides, the zone of inhibition at 100000 µg/mL in the experiment on Escherichia coli [2] came to 16 mm; in the experiment on Bacillus subtilis [6], 19 mm. For the same compound, the zone of inhibition in the experiment with Staphylococcus aureus [5] was found to be 17 mm.
Take `O=C(c1ccccc1)c1cc(Cl)ccc1OCc1nc(-c2ccc(F)cc2)no1`: the MIC with Staphylococcus aureus [1] is 40.6 µg/mL (≈ 99.3 µM); in the experiment on Bacillus subtilis [3], 39.6 µg/mL (≈ 96.9 µM); in the experiment with Escherichia coli [4], 30.8 µg/mL (≈ 75.3 µM); in the experiment on Klebsiella pneumoniae, 42 µg/mL (≈ 103 µM). Also, the zone of inhibition at 100000 µg/mL in the experiment with Escherichia coli [2] stood at 16 mm; in the experiment with Bacillus subtilis [6], 15 mm. Further, the zone of inhibition in the experiment on Staphylococcus aureus [5] amounted to 14 mm.
Take `O=C(c1ccccc1)c1cc(Cl)ccc1OCc1nc(-c2ccccc2)no1`: the MIC was 68 µg/mL (≈ 174 µM) against Staphylococcus aureus [1], 41 µg/mL (≈ 105 µM) in the experiment on Bacillus subtilis [3], 64.2 µg/mL (≈ 164 µM) in the experiment on Escherichia coli [4] and 62 µg/mL (≈ 159 µM) in the experiment with Klebsiella pneumoniae. Moreover, the zone of inhibition at 100000 µg/mL in the experiment with Escherichia coli [2] is 10 mm; in the experiment on Bacillus subtilis [6], 14 mm. Moreover, the zone of inhibition in the experiment with Staphylococcus aureus [5] came to 9 mm.
On to `Cc1cc(-c2noc(COc3ccc(Cl)cc3C(=O)c3ccccc3)n2)ccc1F`, for which the MIC with Staphylococcus aureus [1] is 40 µg/mL (≈ 94.6 µM); with Bacillus subtilis [3], 30.6 µg/mL (≈ 72.4 µM); against Escherichia coli [4], 29.6 µg/mL (≈ 70 µM); with Klebsiella pneumoniae, 30 µg/mL (≈ 70.9 µM). Besides, the zone of inhibition at 100000 µg/mL came out at 20 mm in the experiment with Escherichia coli [2] and 17 mm in the experiment on Bacillus subtilis [6]. Besides, the zone of inhibition in the experiment with Staphylococcus aureus [5] came to 15 mm.
With `Cc1cc(F)c(-c2noc(COc3ccc(Cl)cc3C(=O)c3ccccc3)n2)cc1F`, the MIC was 22.4 µg/mL (≈ 50.8 µM) in the experiment with Staphylococcus aureus [1], 21.5 µg/mL (≈ 48.8 µM) in the experiment with Bacillus subtilis [3], 29.8 µg/mL (≈ 67.6 µM) against Escherichia coli [4] and 30.6 µg/mL (≈ 69.4 µM) against Klebsiella pneumoniae. The results for the zone of inhibition at 100000 µg/mL in the experiment on Escherichia coli [2] and in the experiment with Bacillus subtilis [6] were 19 mm and 27 mm, respectively. Moreover, the zone of inhibition with Staphylococcus aureus [5] came out at 25 mm.

By MIC is commonly meant the lowest concentration found to suppress growth.
